The values below come from ChEMBL document CHEMBL1155976, “Synthesis and preliminary pharmacological evaluation of imidazo[2,1-f]purine-2,4-dione derivatives” (Eur J Med Chem, 2009).

Calls of active or inactive are those of the source. The rule behind the calls is not given here. Where only a bound is given, the exact number is not on record here.

The test system of data set [1] is Mus musculus. Description: Antidepressant activity in Swiss albino mouse assessed as reduction of immobility time at 30 mg/kg, ip administered 30 mins before test by forced swimming test. In kind it is functional. The settings on record: route intraperitoneal. In a few lines:
(§1)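 Male Albino Swiss mice (24–28 g); agent suspended in 1% aqueous Tween 80, ip 10 ml/kg, 30 min before the test. Total immobility time scored over the last 4 min of a 6-min swim session. n = 8–10 mice per group; mean ± SEM, compared with vehicle.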

Data set [2] has as its system Mus musculus. Description: Sedative activity in Swiss albino mouse assessed as reduction on spontaneous locomotor activity at 20 mg/kg, ip administered 30 mins before test measured for 30 mins. The class given is ADME, organism-based. Further details: dose 20 mg/kg, route intraperitoneal. The settings on record: in vivo, 0.5 h. In a few lines:
(§2)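 Male Albino Swiss mice (24–28 g); agent ip in 1% Tween 80, 30 min before the test. Locomotor activity counted as number of crossings during 6-min and 30-min sessions. n = 8–10 mice per group; mean ± SEM versus vehicle.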

The subject of data set [3] is Mus musculus. Description: Sedative activity in Swiss albino mouse assessed as reduction on spontaneous locomotor activity at 20 mg/kg, ip administered 30 mins before test measured for 6 mins. The conditions noted are these: in vivo, 0.1 h. Further details: dose 20 mg/kg, route intraperitoneal. In kind it is ADME, organism-based. In a few lines:
as §2

Data set [4] has as its system Mus musculus. Description: Sedative activity in Swiss albino mouse assessed as reduction on spontaneous locomotor activity at 10 mg/kg, ip administered 30 mins before test measured for 30 mins. In kind it is ADME, organism-based. On the set-up: dose 10 mg/kg, route intraperitoneal. The conditions noted are these: in vivo, 0.5 h.
Data set [5] relates to Mus musculus. The data set is described as follows: Sedative activity in Swiss albino mouse assessed as reduction on spontaneous locomotor activity at 30 mg/kg, ip administered 30 mins before test measured for 6 mins. The conditions noted are these: in vivo, 0.1 h. On the set-up: dose 30 mg/kg, route intraperitoneal. The class given is ADME, organism-based. In a few lines:
as §2

For data set [6], the system named is Mus musculus. The data set is described as follows: Antidepressant activity in Swiss albino mouse assessed as reduction of immobility time at 20 mg/kg, ip administered 30 mins before test by forced swimming test. In kind it is functional. The settings on record: route intraperitoneal. In a few lines:
as §1

Data set [7] relates to Mus musculus. The data set is described as follows: Sedative activity in Swiss albino mouse assessed as reduction on spontaneous locomotor activity at 30 mg/kg, ip administered 30 mins before test measured for 30 mins. In kind it is ADME, organism-based. On the set-up: dose 30 mg/kg, route intraperitoneal. The conditions noted are these: in vivo, 0.5 h. In a few lines: as §2

Data set [8] relates to Mus musculus. The data set is described as follows: Antidepressant activity in Swiss albino mouse assessed as reduction of immobility time at 10 mg/kg, ip administered 30 mins before test by forced swimming test. The conditions noted are these: route intraperitoneal. The class given is functional. In a few lines:
as §1

Data set [9] relates to Mus musculus. Description: Sedative activity in Swiss albino mouse assessed as reduction on spontaneous locomotor activity at 10 mg/kg, ip administered 30 mins before test measured for 6 mins. Further details: dose 10 mg/kg, route intraperitoneal. In kind it is ADME, organism-based. The conditions noted are these: in vivo, 0.1 h.
Data set [10] concerns Mus musculus. The data set is described as follows: Agonist activity at 5HT1A receptor in Swiss albino mouse assessed as decrease in rectal temperature at 10 mg/kg, ip after 90 mins. In kind it is functional, organism-based. On the set-up: dose 10 mg/kg. In a few lines:
(§3)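 Male Albino Swiss mice (24–28 g), free food and water, room at 20 ± 1 °C; test agent suspended in 1% aqueous Tween 80, given ip at 10 ml/kg. Rectal temperature read with a thermometer at 30, 60, 90 and 120 min after dosing. Result expressed as Δt from basal temperature taken at the start; six to ten animals per group, each used once.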

Data set [11] deals with Mus musculus. The data set is described as follows: Agonist activity at 5HT1A receptor in Swiss albino mouse assessed as decrease in rectal temperature at 10 mg/kg, ip after 30 mins. The class given is functional, organism-based. Further details: dose 10 mg/kg. In a few lines:
as §3

Data set [12] has as its system Mus musculus. The data set is described as follows: Agonist activity at 5HT1A receptor in Swiss albino mouse assessed as decrease in rectal temperature at 5 mg/kg, ip after 60 mins. On the set-up: dose 5 mg/kg. In kind it is functional, organism-based. In a few lines: as §3
For data set [13], the system named is Mus musculus. Description: Agonist activity at 5HT1A receptor in Swiss albino mouse assessed as decrease in rectal temperature at 10 mg/kg, ip after 60 mins. The class given is functional, organism-based. Further details: dose 10 mg/kg. In a few lines: as §3
Data set [14] relates to Mus musculus. Description: Agonist activity at 5HT1A receptor in Swiss albino mouse assessed as decrease in rectal temperature at 5 mg/kg, ip after 120 mins. In kind it is functional, organism-based. On the set-up: dose 5 mg/kg. In a few lines:
as §3

The test system of data set [15] is Mus musculus. The data set is described as follows: Agonist activity at 5HT1A receptor in Swiss albino mouse assessed as decrease in rectal temperature at 5 mg/kg, ip after 90 mins. In kind it is functional, organism-based. Further details: dose 5 mg/kg. In a few lines:
as §3

In data set [16] the test system is Mus musculus. Description: Agonist activity at 5HT1A receptor in ip dosed Swiss albino mouse assessed as decrease in rectal temperature. The class given is functional, organism-based. In a few lines: as §3
In data set [17] the target is T1, 5-hydroxytryptamine receptor 1A (Rattus norvegicus, UniProt P19327).
T1 sequence (P19327 whole entry): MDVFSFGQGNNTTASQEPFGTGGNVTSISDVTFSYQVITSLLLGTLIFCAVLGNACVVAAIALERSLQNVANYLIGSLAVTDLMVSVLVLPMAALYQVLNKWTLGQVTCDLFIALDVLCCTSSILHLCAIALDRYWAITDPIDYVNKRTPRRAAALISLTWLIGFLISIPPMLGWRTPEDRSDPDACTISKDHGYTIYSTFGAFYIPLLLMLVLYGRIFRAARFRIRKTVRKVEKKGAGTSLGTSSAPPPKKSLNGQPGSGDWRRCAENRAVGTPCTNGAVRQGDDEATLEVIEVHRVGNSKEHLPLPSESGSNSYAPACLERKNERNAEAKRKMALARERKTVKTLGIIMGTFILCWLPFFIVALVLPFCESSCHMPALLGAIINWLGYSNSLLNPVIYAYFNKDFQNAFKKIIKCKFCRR
The data set is described as follows: Displacement of [3H]8-OH-DPAT from 5HT1A receptor in rat cerebral cortex after 15 mins by liquid scintillation counting. The class given is tissue-based. On the technique in general: Loss of bound radioactivity is the signal in a displacement assay; it reports binding, not function.

Data set [18] concerns Mus musculus. Description: Anxiolytic activity in Swiss albino mouse assessed as number of punished crossings at 10 mg/kg, ip administered 30 mins before test measured for 60s by four plate test. In kind it is functional. The settings on record: route intraperitoneal. In a few lines:
(§4)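 Male Albino Swiss mice. Box with four metal floor plates separated by 4 mm gaps; 120 V between adjacent plates for 0.5 s delivered on crossing. Mice explored 15 s before testing. Agent (ip, 1% Tween 80) given 30 min before the test. Punished crossings counted; n = 10 mice per group, mean ± SEM.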

The next data set addresses D(2) dopamine receptor (Rattus norvegicus, UniProt P61169). The data set is described as follows: Displacement of [3H]spiperone from dopamine D2 receptor in rat striatum membrane after 30 mins by liquid scintillation counting. In kind it is cell membranes. In a few lines: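 Rat striatum homogenised in 50 mM potassium phosphate pH 7.4 and spun twice at 20000 × g. Membranes (3 mg wet weight) incubated with 1 nM [3H]-spiperone and test agent in 0.5 ml for 30 min at 37 °C. Nonspecific binding with (+)butaclamol. GF/B filtration, two washes with ice-cold buffer, scintillation counting; Ki from ≥3 experiments, 10 concentrations in triplicate.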

Data set [19] concerns Mus musculus. Description: Agonist activity at 5HT1A receptor in Swiss albino mouse assessed as decrease in rectal temperature at 5 mg/kg, ip after 30 mins. On the set-up: dose 5 mg/kg. The class given is functional, organism-based. In a few lines: as §3
Data set [20] concerns Mus musculus. The data set is described as follows: Agonist activity at 5HT1A receptor in Swiss albino mouse assessed as decrease in rectal temperature at 10 mg/kg, ip after 30 mins in presence of WAY 100635 administered 15 mins before drug challenge. In kind it is functional, organism-based. On the set-up: dose 10 mg/kg. In a few lines:
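Male Albino Swiss mice (24–28 g). WAY 100635 (0.1 mg/kg, sc, in distilled water) given 15 min before test agent (ip, suspended in 1% Tween 80, 10 ml/kg). Rectal temperature recorded 30 and 60 min after test agent injection. Expressed as Δt versus basal temperature at the start of the experiment.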

Another data set has as its system Rattus norvegicus. The data set is described as follows: Behavioral activity in Wistar rat assessed as reduction of 8-OH-DPAT-induced lower lip retraction at 10 to 20 mg/kg, ip administered 45 mins before 8-OH-DPAT challenge. In kind it is functional, organism-based.
In data set [21] the test system is Mus musculus. Description: Anxiolytic activity in Swiss albino mouse assessed as number of punished crossings at 20 mg/kg, ip. administered 30 mins before test measured for 60s by four plate test. The class given is functional. In a few lines: as §4
Data set [22] has as its target 5-hydroxytryptamine receptor 2A (Rattus norvegicus, UniProt P14842). Description: Displacement of [3H]ketanserin from 5HT2A receptor in rat cerebral cortex after 20 mins by liquid scintillation counting. The class given is tissue-based. In a few lines:
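Rat cerebral cortex homogenised in 50 mM Tris-HCl pH 7.7, spun at 32000 × g, preincubated 10 min at 37 °C, resuspended in 50 volumes. Incubated with 0.6 nM [3H]-ketanserin and test agent (10^-10 to 10^-4 M) at 37 °C for 20 min; mianserin as displacer. GF/B filtration, scintillation counting; Ki from ≥3 experiments, 10 concentrations in triplicate.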

Sequence of 5-hydroxytryptamine receptor 2A (P14842 whole entry): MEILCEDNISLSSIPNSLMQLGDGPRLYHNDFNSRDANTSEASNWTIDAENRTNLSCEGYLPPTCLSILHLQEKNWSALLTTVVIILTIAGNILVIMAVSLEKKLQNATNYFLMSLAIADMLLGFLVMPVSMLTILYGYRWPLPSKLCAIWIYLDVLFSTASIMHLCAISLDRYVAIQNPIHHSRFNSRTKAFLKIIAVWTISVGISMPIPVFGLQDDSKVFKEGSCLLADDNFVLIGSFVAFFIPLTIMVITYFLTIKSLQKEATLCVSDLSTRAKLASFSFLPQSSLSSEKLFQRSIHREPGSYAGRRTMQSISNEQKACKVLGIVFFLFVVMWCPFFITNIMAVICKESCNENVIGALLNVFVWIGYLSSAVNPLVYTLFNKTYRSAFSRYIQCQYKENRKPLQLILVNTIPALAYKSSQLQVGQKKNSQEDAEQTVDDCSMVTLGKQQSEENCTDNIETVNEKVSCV
Sequence of D(2) dopamine receptor (P61169 whole entry): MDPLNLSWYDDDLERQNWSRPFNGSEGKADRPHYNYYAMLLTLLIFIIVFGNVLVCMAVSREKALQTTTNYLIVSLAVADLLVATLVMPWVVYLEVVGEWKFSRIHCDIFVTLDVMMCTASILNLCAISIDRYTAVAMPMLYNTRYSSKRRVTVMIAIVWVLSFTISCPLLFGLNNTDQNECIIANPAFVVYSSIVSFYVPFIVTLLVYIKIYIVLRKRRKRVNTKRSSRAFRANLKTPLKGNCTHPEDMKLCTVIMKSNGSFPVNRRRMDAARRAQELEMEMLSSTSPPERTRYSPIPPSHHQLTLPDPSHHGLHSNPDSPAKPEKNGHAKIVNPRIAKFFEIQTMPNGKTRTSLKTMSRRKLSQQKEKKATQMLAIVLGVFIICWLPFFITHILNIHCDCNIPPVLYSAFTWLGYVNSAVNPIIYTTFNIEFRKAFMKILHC

For `CN(C)CCCN1c2ccccc2CCc2ccccc21` [IMIPRAMINE], the Activity in the data set with Mus musculus [1] was determined as 76.4 s; in the data set on Mus musculus [2], 625.3; in the data set on Mus musculus [3], 314.9; in the data set with Mus musculus [4], 876.8; in the data set on Mus musculus [5], 300.9; in the data set with Mus musculus [6], 107.8 s. For the same compound, the Activity was found to be 602.3 in the data set on Mus musculus [7], 149.1 s in the data set with Mus musculus [8] and 338 with Mus musculus [9].
What is called Ki is a dissociation constant, usually derived from enzyme kinetics or from competition with a known ligand. The low end stands for higher affinity, the high end for lower affinity. On to `Cn1c(=O)c2c(nc3n(CCCN4CCN(c5ccccc5)CC4)ccn23)n(C)c1=O`, for which the deltaT in the data set with Mus musculus [10] is -0.4 °C; with Mus musculus [11] it was -1.2 °C; in the data set on Mus musculus [12], -0.4 °C; with Mus musculus [13], -0.4 °C; in the data set with Mus musculus [14] it was 0 °C; in the data set on Mus musculus [15] it was -0.2 °C. In addition, the deltaT in the data set with Mus musculus [19] is -0.6 °C; in the data set on Mus musculus [20], -0.3 °C. The Activity was 88.9 s in the data set with Mus musculus [1]; 255.6 with Mus musculus [2]; 146.4 in the data set with Mus musculus [3]; 139.2 with Mus musculus [5]; “Dose-dependent effect” with Mus musculus [16]; 4.7 in the data set on Mus musculus [18]. Further, the Activity in the data set on Mus musculus [6] worked out at 87.9 s; in the data set on Mus musculus [7] it was 221; with Mus musculus [21], 6.3; with Mus musculus [8], 147.5 s. In addition, the inhibition constant Ki in [17] is 24.8 nM; at D(2) dopamine receptor, above 1000 nM; in [22], above 1000 nM. Further, the outcome in the data set on Rattus norvegicus was Active.
